In ChEMBL document CHEMBL2396633, “Effects of cytoprotective antioxidants on lymphocytes from representative mitochondrial neurodegenerative diseases” (Bioorg Med Chem, 2013):
The source made the active and inactive calls. The calls are words filed in the database; no cut-off is given here.

How the values were obtained:
Homo sapiens [1] = species on record: Homo sapiens; assay: Cytoprotective activity against diethyl maleate-induced oxidative stress in Leber's optic atrophy disease patient GM10744 cells assessed as cell viability at 2.5 uM preincubated for 15 hrs prior to diethyl maleate-challenge measured after 6 hrs by hemocytometer-based assay; type: functional
Summary of the method: (§1)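 Cells seeded at 5 × 10⁵ cells/mL, preincubated with 0.5 or 2.5 µM compound at 37 °C, 5% CO₂, then given 5 mM diethyl maleate for 6 h. Viable cells counted by trypan blue exclusion on a hemocytometer. Viability expressed as % of untreated control. Three independent experiments in triplicate, mean ± S.E.M.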

Homo sapiens [2] = species on record: Homo sapiens; assay: Cytoprotective activity against diethyl maleate-induced oxidative stress in Alzheimer's disease patient AG06849 cells assessed as cell viability at 0.5 uM preincubated for 15 hrs prior to diethyl maleate-challenge measured after 6 hrs by hemocytometer-based assay; type: functional; summary of the method: as §1
[3] = Effect on total ATP level in Leber's optic atrophy disease patient GM10744 cells at 5 uM after 48 hrs by bioluminescence assay relative to control; type: functional, Homo sapiens
Summary of the method: (§2)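 Lymphocytes were adapted to glucose-free RPMI with 25 mM galactose for at least one week. Cells at 2 × 10⁵ cells/mL were given compound at final 5, 10 or 25 µM for 48 h at 37 °C, 5% CO₂. Total intracellular ATP was measured by luciferase bioluminescence kit and expressed as % of untreated control.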

CCRF-CEM [4] = assay: Antioxidant activity in human CCRF-CEM cells assessed as suppression of diethyl maleate-induced ROS generation preincubated for 18 hrs prior to diethyl maleate-challenge measured after 1 hr by FACS flow cytometric analysis in presence of DCFH-DA; type: functional, cell-based
Summary of the method: (§3)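 Lymphocytes (Coriell, RPMI with 15% FBS) or CCRF-CEM cells (RPMI with 10% FBS), 2.5 × 10⁵ cells/mL, exposed to compounds for 18 h at 37 °C, then 5 mM diethyl maleate for 1 h. Cells washed in PBS, loaded with 10 µM DCFH-DA in PBS/10 mM glucose for 25 min at 37 °C in the dark. DCF read by flow cytometry (488 nm excitation, 530 nm emission). Mean ± S.E.M., three experiments in duplicate.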

GM15850 [5] = assay: Cytoprotective activity against diethyl maleate-induced oxidative stress in Friedreich's ataxia disease patient GM15850 cells assessed as cell viability at 0.5 uM preincubated for 15 hrs prior to diethyl maleate-challenge measured after 6 hrs by hemocytometer-based assay; type: functional; settings: Homo sapiens; summary of the method: as §1
Bos taurus [6] = species on record: Bos taurus; assay: Inhibition of NADH-ubiquinone oxidoreductase in bovine heart mitochondria after 5 mins by spectrophotometric analysis relative to control
Summary of the method: (§4)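 Bovine heart submitochondrial particles, 12 µg, incubated 5 min at 39 °C with compound in 50 mM phosphate pH 7.4, 0.25 M sucrose, 1 mM MgCl₂, 2 mM KCN, plus antimycin A. Reaction started with 50 µM NADH and 50 µM coenzyme Q₁; NADH loss read at 340 nm. K_I derived. Mean of three experiments in triplicate.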

Bos taurus [7] = species on record: Bos taurus; assay: Inhibition of NADH oxidase activity of bovine heart mitochondrial […] at 1 uM after 5 mins by spectrophotometric analysis relative to control; values are per cent of control
GM15850 [8] = assay: Effect on total ATP level in Friedreich's ataxia disease patient GM15850 cells after 48 hrs by bioluminescence assay; type: functional; settings: Homo sapiens; summary of the method: as §2
Homo sapiens [9] = species on record: Homo sapiens; assay: Cytoprotective activity against diethyl maleate-induced oxidative stress in Alzheimer's disease patient AG06849 cells assessed as cell viability at 2.5 uM preincubated for 15 hrs prior to diethyl maleate-challenge measured after 6 hrs by hemocytometer-based assay; type: functional; summary of the method: as §1
CCRF-CEM [10] = assay: Cytoprotective activity against diethyl maleate-induced oxidative stress in human CCRF-CEM cells assessed as cell viability at 0.5 uM preincubated for 15 hrs prior to diethyl maleate-challenge measured after 6 hrs by hemocytometer-based assay; type: functional; summary of the method: as §1
Bos taurus [11] = species on record: Bos taurus; assay: Inhibition of NADH oxidase activity of bovine heart mitochondrial […] at 10 uM after 5 mins by spectrophotometric analysis relative to control; values are per cent of control
GM15850 [12] = assay: Cytoprotective activity against diethyl maleate-induced oxidative stress in Friedreich's ataxia disease patient GM15850 cells assessed as cell viability at 2.5 uM preincubated for 15 hrs prior to diethyl maleate-challenge measured after 6 hrs by hemocytometer-based assay; type: functional; settings: Homo sapiens; summary of the method: as §1
[13] = Effect on total ATP level in Leber's optic atrophy disease patient GM10744 cells at 25 uM after 48 hrs by bioluminescence assay relative to control; type: functional, Homo sapiens; summary of the method: as §2
GM15850 [14] = assay: Effect on total ATP level in Friedreich's ataxia disease patient GM15850 cells at 25 uM after 48 hrs by bioluminescence assay relative to control; type: functional, Homo sapiens; summary of the method: as §2
[15] = Effect on total ATP level in Leber's optic atrophy disease patient GM10744 cells at 10 uM after 48 hrs by bioluminescence assay relative to control; type: functional, Homo sapiens; summary of the method: as §2
Homo sapiens [16] = species on record: Homo sapiens; assay: Cytoprotective activity against diethyl maleate-induced oxidative stress in Leber's optic atrophy disease patient GM10744 cells assessed as cell viability at 0.5 uM preincubated for 15 hrs prior to diethyl maleate-challenge measured after 6 hrs by hemocytometer-based assay; type: functional; summary of the method: as §1
GM15850 [17] = assay: Effect on total ATP level in Friedreich's ataxia disease patient GM15850 cells at 5 uM after 48 hrs by bioluminescence assay relative to control; type: functional, Homo sapiens; summary of the method: as §2
Homo sapiens [18] = species on record: Homo sapiens; assay: Cytoprotective activity against diethyl maleate-induced oxidative stress in Leigh's syndrome patient GM13740 cells assessed as cell viability at 0.5 uM preincubated for 15 hrs prior to diethyl maleate-challenge measured after 6 hrs by hemocytometer-based assay; type: functional; summary of the method: as §1
Homo sapiens [19] = species on record: Homo sapiens; assay: Effect on total ATP level in Leber's optic atrophy disease patient GM10744 cells after 48 hrs by bioluminescence assay; type: functional; summary of the method: as §2
[20] = Effect on total ATP level in CoQ10-deficient human GM17932 cells at 25 uM after 48 hrs by bioluminescence assay relative to control; type: functional; summary of the method: as §2
CCRF-CEM [21] = assay: Antioxidant activity in human CCRF-CEM cells assessed as suppression of diethyl maleate-induced ROS generation at 0.025 to 2.5 uM preincubated for 18 hrs prior to diethyl maleate-challenge measured after 1 hr by FACS flow cytometric analysis in presence of DCFH-DA; type: functional, cell-based; summary of the method: as §3
Homo sapiens [22] = species on record: Homo sapiens; assay: Cytoprotective activity against diethyl maleate-induced oxidative stress in Leigh's syndrome patient GM13740 cells assessed as cell viability at 2.5 uM preincubated for 15 hrs prior to diethyl maleate-challenge measured after 6 hrs by hemocytometer-based assay; type: functional; summary of the method: as §1
Homo sapiens [23] = species on record: Homo sapiens; assay: Cytoprotective activity against diethyl maleate-induced oxidative stress in Parkinson's disease patient GM15010 cells assessed as cell viability at 0.5 uM preincubated for 15 hrs prior to diethyl maleate-challenge measured after 6 hrs by hemocytometer-based assay; type: functional; summary of the method: as §1
[24] = Inhibition of NADH-ubiquinone oxidoreductase in bovine heart mitochondria after 5 mins by spectrophotometric analysis; design: species or system Bos taurus; summary of the method: as §4
[25] = Effect on total ATP level in CoQ10-deficient human GM17932 cells at 5 uM after 48 hrs by bioluminescence assay relative to control; type: functional; summary of the method: as §2
CCRF-CEM [26] = assay: Cytoprotective activity against diethyl maleate-induced oxidative stress in human CCRF-CEM cells assessed as cell viability at 2.5 uM preincubated for 15 hrs prior to diethyl maleate-challenge measured after 6 hrs by hemocytometer-based assay; type: functional; summary of the method: as §1
Homo sapiens [27] = species on record: Homo sapiens; assay: Antioxidant activity in Leber's optic atrophy disease patient GM10744 cells assessed as suppression of diethyl maleate-induced ROS generation at 0.025 to 2.5 uM preincubated for 18 hrs prior to diethyl maleate-challenge measured after 1 hr by FACS flow cytometric analysis in presence of DCFH-DA; type: functional; summary of the method: as §3
Homo sapiens [28] = species on record: Homo sapiens; assay: Antioxidant activity in Alzheimer's disease patient AG06849 cells assessed as suppression of diethyl maleate-induced ROS generation at 0.025 to 2.5 uM preincubated for 18 hrs prior to diethyl maleate-challenge measured after 1 hr by FACS flow cytometric analysis in presence of DCFH-DA; type: functional; summary of the method: as §3
[29] = Effect on total ATP level in CoQ10-deficient human GM17932 cells at 10 uM after 48 hrs by bioluminescence assay relative to control; type: functional; summary of the method: as §2
Homo sapiens [30] = species on record: Homo sapiens; assay: Cytoprotective activity against diethyl maleate-induced oxidative stress in Parkinson's disease patient GM15010 cells assessed as cell viability at 2.5 uM preincubated for 15 hrs prior to diethyl maleate-challenge measured after 6 hrs by hemocytometer-based assay; type: functional; summary of the method: as §1
Bos taurus [31] = species on record: Bos taurus; assay: Inhibition of NADH oxidase activity of bovine heart mitochondrial […] at 5 uM after 5 mins by spectrophotometric analysis relative to control; values are per cent of control
GM15850 [32] = assay: Effect on total ATP level in Friedreich's ataxia disease patient GM15850 cells at 10 uM after 48 hrs by bioluminescence assay relative to control; type: functional, Homo sapiens; summary of the method: as §2
Homo sapiens [33] = species on record: Homo sapiens; assay: Effect on total ATP level in CoQ10-deficient human GM17932 cells after 48 hrs by bioluminescence assay; type: functional; summary of the method: as §2

With `COC1=C(OC)C(=O)C(CCCCCCCCCCO)=C(C)C1=O` [IDEBENONE] the Activity (Homo sapiens [1]) was “Active”, the Activity (Homo sapiens [2]) was “inactive” and the Activity [3] was 55.7%. For the same compound, the Activity (CCRF-CEM [4]) was “Dose-dependent effect”, the Activity (GM15850 [5]) was “inactive” and the Imax (Bos taurus [6]) was 84%. For the same compound, the residual activity (Bos taurus [7]) was 57.4%, the Activity (GM15850 [8]) was “Dose-dependent effect” and the Activity (Homo sapiens [9]) was “Active”. The Activity (CCRF-CEM [10]) was “inactive”, the residual activity (Bos taurus [11]) was 13.2% and the Activity (GM15850 [12]) was “Active”. The Activity [13] was 3%, the Activity (GM15850 [14]) was 2.6% and the Activity [15] was 29.9%. For the same compound, the Activity (Homo sapiens [16]) was “inactive”, the Activity (GM15850 [17]) was 73% and the Activity (Homo sapiens [18]) was “inactive”. For the same compound, the Activity (Homo sapiens [19]) was “Dose-dependent effect”, the Activity [20] was 1.6% and the Activity (CCRF-CEM [21]) was “Active”. For the same compound, the Activity (Homo sapiens [22]) was “Active”, the Activity (Homo sapiens [23]) was “inactive” and the IC50 [24] was 6 µM. The Ki [24] was 4 µM, the Activity [25] was 79.8% and the Activity (CCRF-CEM [26]) was “Active”. For the same compound, the Activity (Homo sapiens [27]) was “Active”, the Activity (Homo sapiens [28]) was “Active” and the Activity [29] was 45.7%. The Activity (Homo sapiens [30]) was “Active”, the residual activity (Bos taurus [31]) was 19.3% and the Activity (GM15850 [32]) was 45.6%. For the same compound, the Activity (Homo sapiens [33]) was “Dose-dependent effect”.
